Assays:
Enterococcus faecium [1] = experiment: Growth inhibition of Streptococcus faecium; assay type: functional
[2] = Stability of the compound in synthetic growth medium assessed as compound remaining at 37 degC after 16 hrs; assay type: physicochemical; details: read-out: Stability
L1210 = experiment: Growth inhibition of mouse L1210 cells; assay type: functional
Escherichia coli = experiment: Growth inhibition of Escherichia coli; assay type: functional
Enterococcus faecium [3] = experiment: Growth inhibition of Streptococcus faecium assessed as inhibition index [I]/[S] for 50% growth inhibition in presence of 1 uM to 1 mM 2'-deoxyuridine; assay type: functional
Enterococcus faecium [4] = experiment: Growth inhibition of Streptococcus faecium assessed as [I]/[S] for 50% growth inhibition in presence of 1 uM to 1 mM uracil; assay type: functional
Enterococcus faecium [5] = experiment: Growth inhibition of Streptococcus faecium assessed as [I]/[S] for 50% growth inhibition in presence of 1 uM to 1 mM cytidine; assay type: functional
[6] = Stability of the compound in bacterial growth medium assessed as compound degradation at pH 7.2; details: buffer
How it was run: (§1)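 Compound held in bacterial growth medium at pH 7.2. Degradation was followed as the time-dependent decrease in UV absorbance at 306 nm.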

[7] = Stability of the compound in mouse […] cell growth medium assessed as compound degradation
Enterococcus faecium [8] = experiment: Growth inhibition of Streptococcus faecium assessed as [I]/[S] for 50% growth inhibition in presence of 1 uM to 1 mM uridine; assay type: functional
Enterococcus faecium [9] = experiment: Growth inhibition of Streptococcus faecium assessed as [I]/[S] for 50% growth inhibition in presence of 1 uM to 1 mM 2'-deoxycytidine; assay type: functional
Enterococcus faecium [10] = experiment: Growth inhibition of Streptococcus faecium assessed as [I]/[S] for 50% growth inhibition in presence of 1 uM to 1 mM thymidine; assay type: functional
Enterococcus faecium [11] = experiment: Growth inhibition of Streptococcus faecium assessed as [I]/[S] for 50% growth inhibition in presence of 1 uM to 1 mM cytosine; assay type: functional
[12] = Stability of the compound in bacterial growth medium by UV spectra analysis; how it was run: as §1
[13] = Half life in synthetic growth medium at 37 degC
Enterococcus faecium [14] = experiment: Growth inhibition of Streptococcus faecium assessed as [I]/[S] for 50% growth inhibition in presence of 1 uM to 1 mM thymine; assay type: functional

Structure (SMILES) | ID50 (Enterococcus faecium [1]) | remaining at 16 h [2] | ID50 (L1210) | ID50 (Escherichia coli) | Ratio (Enterococcus faecium [3]) | Ratio (Enterococcus faecium [4]) | Ratio (Enterococcus faecium [5]) | Stability [6] | Stability [7] | Ratio (Enterococcus faecium [8]) | Ratio (Enterococcus faecium [9]) | Ratio (Enterococcus faecium [10]) | Ratio (Enterococcus faecium [11]) | Stability [12] | half-life [13] | Ratio (Enterococcus faecium [14])
O=c1cc[nH]c(=O)o1 | 2 ×10⁻⁵ M | 15% | 4 ×10⁻⁵ M | 4 ×10⁻⁷ M |  |  |  |  |  |  |  |  |  |  |  | 
O=c1[nH]cc(F)c(=O)o1 | 9 ×10⁻⁸ M |  | 1 ×10⁻⁵ M | 1 ×10⁻⁷ M | 100 | 90 | 8 | Unstable | Unstable | 90 | 10 | 110 | 7 | Unstable | 4 h | 120
Cc1c[nH]c(=O)oc1=O | >1 ×10⁻⁴ M |  | >1 ×10⁻⁴ M | 3 ×10⁻⁴ M |  |  |  |  |  |  |  |  |  |  |  | 

From ChEMBL document CHEMBL3243924, “Synthesis and biological activity of 5-fluoro- and 5-methyl-1,3-oxazine-2,6(3H)-dione” (J Med Chem, 1979)
